Sampled rows, rich in hits. Any-hit rate of the full collection: about 2.2%.
PERK inhibitor: block of dimerizer-induced PERK translation repression, primary screen, PERK inhibitor project, CHO PERK-DD cells, SEAP luminescence, HTS | Eukaryotic translation initiation factor 2-alpha kinase 3 (Homo sapiens), Q9NZJ5 | CHO PERK-DD fusion, SEAP luminescence translation reporter | inhibition, % at 5.6 µM | actives 0.17% (n = 220,000);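 active = inhibition above the mean inhibition of all tested compounds plus 3 SD, set separately per screening campaign, cut at about 2.9% in these data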;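 note: PERK kinase domain activated by AP20187 dimerizer at 100 nM; 0% = DMSO with dimerizer and 100% = rapamycin at 8.4 µM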
eIF4E 4G PPI: eIF4E–eIF4G protein interaction inhibitors, primary screen, biochemical, uHTS, TR-FRET, eIF4GI fragment. inhibition, % at 21.7 µM. TR-FRET eIF4E-eIF4GI(517-606) binding, 2 h. Eukaryotic translation initiation factor 4E (Mus musculus) + Eukaryotic translation …. actives 0.37% (n = 220,000);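 active = inhibition above about 30%, limit read from the data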;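 note: 0% = full FRET control wells and 100% = background wells lacking eIF4GI fragment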
RanGTP-Impb inh: inhibitors of RanGTP-importin-beta interaction, primary screen, biochemical, FRET, CFP-Ran, YFP-importin-beta, homogeneous. inhibition, % (no concentration beside the values). actives 1.1% (n = 300,000). Ran GTPase (GTP-bound) - importin-beta complex. AID 2216, 2009. cell-free CFP-Ran/YFP-importin-beta FRET ratio;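 active = more than half of the replicate wells show a fall in the fluorescence ratio signal beyond about 16%, limit read from the data, passing the limit was not always enough; inconclusive = exactly half of the replicate wells pass the set limit; inactive = fewer than half of replicates pass the limit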;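 note: 0% = DMSO wells and 100% = Ran loaded with GDP instead of GTP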
Runt-CBFb FRET: inhibitors of RUNX1 Runt–CBFb binding, primary screen, biochemical, FRET, Cerulean-Runt, Venus-CBFb, uHTS; actives 0.46% (n = 220,000); Cerulean-Runt/Venus-CBFb FRET ratio 530/480, 1 h; AID 1496, 2009; inhibition, % at 20 µM; Runt-related transcription factor 1 (Homo sapiens) + Core-binding factor subunit beta …;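 active = inhibition over about 50% at 20 µM in the single-dose screen, limit read from the data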;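 note: 0% = DMSO wells and 100% = excess unlabeled CBFb competitor control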
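test system = Cerulean-tagged RUNX1 Runt domain (FRET donor) fusion protein | reagent = Venus-CBFb binding partner, 100 nM | incubation = protein complex preformed 1 h, compound exposure 1 h, room temperature, dark | detection = FRET fluorescence | read-out basis = loss of energy transfer signal | controls = 5 µM unlabeled CBFb as full-inhibition high control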
Hck-Nef inh: inhibitors of Nef-activated human Hck kinase, primary screen, biochemical, Z-Lyte FRET, 384-well, Hck-YEEI; actives 0.68% (n = 220,000); AID 463187, 2010; Recombinant Hck-YEEI plus Nef, Z-Lyte FRET kinase assay; inhibition, % at 20 µM;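 active = Hck-Nef kinase inhibition above about 50%, limit read from the data; inactive = inhibition below that limit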;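 note: 0% = DMSO with Hck plus Nef and 100% = Hck alone without Nef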
Target sequence (P08631 whole entry, looked up): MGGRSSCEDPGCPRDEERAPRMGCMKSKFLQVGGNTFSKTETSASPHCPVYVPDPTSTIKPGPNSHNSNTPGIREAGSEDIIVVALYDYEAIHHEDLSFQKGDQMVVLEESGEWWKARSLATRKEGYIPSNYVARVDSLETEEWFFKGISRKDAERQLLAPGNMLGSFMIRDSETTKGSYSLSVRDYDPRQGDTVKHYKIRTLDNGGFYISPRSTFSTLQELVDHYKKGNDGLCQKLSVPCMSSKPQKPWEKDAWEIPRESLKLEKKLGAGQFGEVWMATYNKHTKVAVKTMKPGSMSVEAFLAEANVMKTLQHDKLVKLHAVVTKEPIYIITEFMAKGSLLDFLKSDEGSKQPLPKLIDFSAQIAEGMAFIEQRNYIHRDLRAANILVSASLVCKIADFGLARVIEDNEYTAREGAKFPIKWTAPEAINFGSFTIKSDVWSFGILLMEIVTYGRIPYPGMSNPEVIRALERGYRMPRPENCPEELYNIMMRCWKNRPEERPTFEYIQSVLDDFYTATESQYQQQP
Runt-SMMHC FRET: inhibitors of RUNX1 Runt–CBFb-SMMHC binding, primary screen, biochemical, FRET, Cerulean-Runt, Venus-CBFb-SMMHC, uHTS; Cerulean-Runt/Venus-CBFb-SMMHC FRET ratio 530/480, 1 h; inhibition, % at 20 µM; actives 0.74% (n = 220,000); AID 1434, 2008;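 active = mean inhibition across duplicate retests at 20 µM reaching about 50%, limit read from the data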;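 note: 0% = DMSO wells and 100% = wells with excess untagged CBFb-SMMHC; inhibitors lower the FRET ratio by blocking Runt binding to CBFb-SMMHC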
The depositor's hits bear a star; ? = inconclusive; / = not tested or not shown.

SMILES	PERK inhibitor	eIF4E 4G PPI	RanGTP-Impb inh	Runt-CBFb FRET	Hck-Nef inh	Runt-SMMHC FRET
Cc1ccc2sc(N(CCCN(C)C)C(=O)c3ccc(Br)s3)nc2c1C	-0.2	3.1	6.7	-0.7	9.6	0.2
C(=C/c1nccc2c1[nH]c1ccccc12)/c1ccc2c(c1)OCO2	0.9	-0.3	119.8*	25.8	8.3	53.0*
COC(=O)c1cccc(/C=N/NC(N)=S)c1O	0.7	2.3	42.3*	38.9	-79.2	84.0*
COc1cccc(C2=NOC(C(=O)N3CCc4ccccc4C3)C2)c1 (stereo not drawn)	-1.0	3.2	22.7*	/	22.6	-1.5
COc1ccc(N=c2ssnc2Cl)cc1	-0.2	30.3*	-1.0	37.1	-1.1	64.5
CCCC(C)c1nnc(NC(=O)C(=O)OCC)s1 (stereo not drawn)	3.0*	1.5	0.3	2.6	10.9	2.8
CCN1CCN(c2cc(-c3ccccc3)nc3cc(-c4cccc(F)c4)nn23)CC1	-0.9	2.3	16.8*	1.8	8.4	33.3
Cc1cccc(C(=O)N=c2c(C#N)cc3c(=O)n4cccc(C)c4nc3n2Cc2ccco2)c1	0.0	1.8	111.8*	95.2*	27.7	/
CC1CN(CC(=O)N2CCc3[nH]c4ccccc4c3C2)CC(C)O1 (stereo not drawn)	0.3	/	27.7*	-27.5	-1.9	-7.4
CCN1CC=C2C(C1)C(c1ccc(Cl)s1)C(C#N)=C(N)C2(C#N)C#N (stereo not drawn)	-1.1	1.6	50.4*	35.8	15.4	82.0*
CCCCn1c(N)c(N(CCOC)C(=O)CCNC(=O)c2ccc(Cl)cc2)c(=O)[nH]c1=O	/	/	0.4	/	/	/
CC(=O)c1ccc(OCc2cc(C(=O)NC(C)Cc3ccccn3)no2)cc1 (stereo not drawn)	/	/	3.0	/	/	/
Nc1nnc(-c2cc3c(ccc4ccccc43)oc2=O)s1	0.0	19.0	/	19.6	5.6	92.5*
COc1ccc(C2(C)NC(=O)N(CC(=O)Nc3ccc(C)cc3Br)C2=O)cc1OC (stereo not drawn)	/	/	8.2	/	/	/
COc1ccc(NC(=O)CSc2nc(O)cc(=O)[nH]2)c(OC)c1	-0.2	95.6*	-1.5	5.4	25.5	-3.7
Cc1nc(Cl)c2c(n1)NC1=C(O2)C(=O)CCC1	0.1	-3.8	-1.6	-43.9	-7.1	73.2*
Cc1ccc2c3c(cccc13)-c1ccccc1C2=O	0.1	3.1	63.7*	19.2	5.7	63.2*
COc1ccccc1/C=N/NC(=O)c1sc(C)nc1C	0.2	-1.1	4.3	2.0	0.8	-0.9
CC(C)C(c1nnnn1Cc1ccc(F)cc1)N1CCSCC1 (stereo not drawn)	0.1	-0.8	-4.5	-0.3	-16.4	2.2
Cc1ccc(CNc2ccc3c(c2)ncn3C(C)(C)C)cc1	-0.7	3.1	36.1*	6.7	15.3	43.0
Cc1cccn2c(=O)c(C=O)c(Cl)nc12	2.3	3.4	?	3.7	0.0	0.5
COc1cc(/C=C2\SC(=O)N(c3ccc(Cl)cc3)C2=O)cc([N+](=O)[O-])c1O	-0.1	71.4*	/	-3.4	75.5*	-13.9
COc1ccc(-c2noc(CCCc3ccccc3)n2)cc1OC	-0.2	1.0	26.1*	-4.2	0.2	-4.6
Cc1ncc(CO)c(/C=N/NC(=S)Nc2ccc(Cl)c(Cl)c2)c1O	0.5	1.9	4.5	10.6	7.5	10.0
C=CCN=C(C)C1=C(O)CCC1=O	2.9*	0.5	3.2	2.1	0.4	0.5
SMILES	PERK inhibitor	eIF4E 4G PPI	RanGTP-Impb inh	Runt-CBFb FRET	Hck-Nef inh	Runt-SMMHC FRET
COc1cc(NC(=O)CN2CCC(C)CC2)c(C)cc1[N+](=O)[O-]	-0.2	1.6	6.0	-2.5	0.7	-0.6
O=C1CC(N2CCN(Cc3ccc4c(c3)OCO4)CC2)C(=O)N1c1cccc(Cl)c1 (stereo not drawn)	0.5	65.6*	-2.6	-0.8	-0.4	1.8
C/C=C/c1ccc(OCC(=O)Nc2cc(C(F)(F)F)ccc2N2CCOCC2)c(OC)c1	/	/	4.6	/	/	/
Cc1ncc(CO)c(/C=N/NC(=O)c2ccccc2Br)c1O	2.1	-1.8	9.7	19.7	3.6	63.8*
COc1ccccc1C(=O)NCCSCc1ccccc1Cl	/	/	2.0	/	/	/
Fc1ccc(N=c2ssnc2Cl)c(F)c1	0.6	51.4*	-2.0	38.6	-13.1	37.5
COC(=O)C1=COC(C)C2CN3CCc4c([nH]c5ccccc45)C3CC12 (stereo not drawn)	0.7	-0.3	122.3*	10.7	2.6	46.1
COCCN1C=C(C(=O)OC)C(c2ccc3c(c2)OCO3)C(C(=O)OC)=C1	-0.5	5.6	-1.2	8.6	33.4	23.5
C=CCc1c(C)nc(SCc2nc3ccccc3c(=O)[nH]2)[nH]c1=O	1.2	-3.3	-2.5	-0.4	2.6	-1.9
CC1(c2nnc(-c3cccc(Cl)c3)o2)CC(c2ccc(Cl)cc2)=NO1 (stereo not drawn)	/	/	0.4	/	/	/
CCCSc1ccc(-c2nn(-c3ccccc3)cc2/C=C(/C#N)C(=O)N2CCOCC2)cc1	-0.5	8.0	-1.3	-14.0	4.0	-8.7
NNC(=O)c1nc[nH]c1C(=O)Nc1ccccn1	0.2	1.2	1.4	-1.1	-14.2	-9.2
COC(=O)c1c(NC(=O)c2ccco2)sc2c1CCN(C(C)C)C2	/	/	53.6*	/	/	/
Cc1cc(N2CCOCC2)n2cc(-c3ccc(F)cc3)nc2n1	1.2	6.5	-0.2	-2.1	-7.0	-1.8
CSc1ccccc1NC(=O)c1ccccc1C	1.8	46.5*	-2.2	0.6	-4.5	-3.4
CCOC(=O)C(=O)NNc1ccc(F)cc1	0.5	30.6*	7.7	1.1	15.4	-5.5
CCOc1ccc(-c2nc(=S)[nH][nH]2)cc1	2.5	52.0*	-0.6	6.2	0.9	0.9
COc1ccc(C2CC(C(F)(F)F)n3nc(C(N)=O)c(Cl)c3N2)cc1OC (stereo not drawn)	0.3	-5.3	-0.2	0.5	1.7	2.7
